The source of these data is ChEMBL document CHEMBL4406921, “Discovery of Axelopran (TD-1211): A Peripherally Restricted μ-Opioid Receptor Antagonist” (ACS Med Chem Lett, 2019).

In data set [1] the target is T1, Mu-type opioid receptor (Homo sapiens, UniProt P35372). Kind of data set: Displacement of [3H]-DPN from recombinant human mu opioid receptor expressed in CHO-K1 cell membranes by radioligand binding assay. Put shortly:
(§1)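 Membranes from CHO-K1 cells stably transfected with human recombinant μ or δ receptor, or guinea pig κ receptor; competition with [3H]-DPN radioligand; affinity reported as pKi.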
In general terms: In a radioligand displacement assay an active substance lowers the binding of a labelled ligand.

The target of data set [2] is Delta-type opioid receptor (Homo sapiens, UniProt P41143). Briefly: Displacement of [3H]-DPN from recombinant human delta opioid receptor expressed in CHO-K1 cell membranes by radioligand binding assay. Put shortly:
as §1

The target of data set [3] is Kappa-type opioid receptor (Cavia porcellus, UniProt P41144). Kind of data set: Displacement of [3H]-DPN from guinea pig kappa opioid receptor expressed in CHO-K1 cell membranes by radioligand binding assay. Put shortly: as §1
Kappa-type opioid receptor, sequence (P41144 whole entry): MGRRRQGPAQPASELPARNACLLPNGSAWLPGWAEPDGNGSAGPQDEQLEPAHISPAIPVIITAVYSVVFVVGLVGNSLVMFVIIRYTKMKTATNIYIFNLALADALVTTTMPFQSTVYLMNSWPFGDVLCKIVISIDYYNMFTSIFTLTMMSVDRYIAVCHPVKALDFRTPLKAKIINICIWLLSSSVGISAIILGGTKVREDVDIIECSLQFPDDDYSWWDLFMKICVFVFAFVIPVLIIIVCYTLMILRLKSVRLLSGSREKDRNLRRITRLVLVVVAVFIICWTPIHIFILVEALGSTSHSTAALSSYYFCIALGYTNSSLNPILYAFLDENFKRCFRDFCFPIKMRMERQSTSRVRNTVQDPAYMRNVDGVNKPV
Data set [4] concerns the target T1, Mu-type opioid receptor. Kind of data set: Antagonist activity at human recombinant mu opioid receptor expressed in CHO-K1 cell membranes assessed as intrinsic activity at 10 pM to 20 uM incubated for 30 mins in presence of Eu-GTP by DELFIA GTP binding assay relative to DAMGO.
Data set [5] is described as follows: Half life in rat liver microsomes at 3 uM. Type of data set: ADME, Microsome.
Data set [6] is described as follows: Half life in dog liver microsomes at 3 uM. Type of data set: ADME, Canis lupus familiaris, Microsome. (In general: Liver microsomes are vesicles of endoplasmic reticulum, rich in cytochrome P450 enzymes.)
The nature of data set [7]: Half life in human liver microsomes at 3 uM. Type of data set: ADME, Microsome.
The nature of data set [8]: Permeability coefficient, Kp in human Caco2 cells. Type of data set: ADME, cell-based. Particulars: Caco-2, read-out: Kp.
Data set [9] in a line: Cmax in Sprague-Dawley rat at 5 mg/kg, po administered via gavage. The format is ADME, organism-based. Further details: dose 5 mg/kg, route oral. Particulars: in vivo.
A short description of data set [10]: AUC(0 to t) in Sprague-Dawley rat at 5 mg/kg, po administered via gavage. The format is ADME, organism-based. Particulars: in vivo.
A short description of data set [11]: Half life in Sprague-Dawley rat at 5 mg/kg, po administered via gavage. The format is ADME, organism-based. The note with it: in vivo.
Data set [12] can be described thus: Oral bioavailability in Sprague-Dawley rat at 5 mg/kg administered via gavage. The note with it: in vivo. The format is ADME, organism-based.
For data set [13], the system named is Mus musculus. Kind of data set: Inhibition of morphine-induced delays in intestinal transit in po dosed ICR mouse administered via gavage pretreated with compound and 30 mins later injected with morphine followed 5 mins later by ingestion of test meal and measured after 60 mins. The note with it: for ED50: read-out: ID50 (the source's name). Type of data set: functional. Put shortly:
(§2)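 Mice dosed orally; reversal of morphine-induced delay in intestinal transit, delay in gastric emptying, or hot plate antinociception measured; dose-dependent responses fitted to give ID50 in mg/kg.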

Data set [14] deals with Mus musculus. Briefly: Inhibition of morphine-induced delays in gastric emptying in po dosed ICR mouse administered via gavage pretreated with compound and 30 mins later injected with morphine followed 5 mins later by ingestion of test meal and measured after 60 mins. The format is functional. Particulars: for ED50: read-out: ID50 (the source's name). The essentials: as §2

Data set [15] relates to Mus musculus. Kind of data set: Inhibition of morphine-induced antinociceptive activity in po dosed ICR mouse administered via gavage pretreated with compound and 30 mins later injected with morphine and measured after 30 mins by hot plate test. Type of data set: functional. Particulars: for ED50: read-out: ID50 (the source's name). Put shortly: as §2
Background: Thermal pain tests record how soon the animal reacts.

The species named for data set [16] is Mus musculus. Kind of data set: Peripheral selectivity index, ratio of ID50 for inhibition of morphine-induced antinociceptive activity in ICR mouse to ID50 for inhibition of morphine-induced delays in intestinal transit in ICR mouse. Type of data set: functional. Put shortly:
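Mice were dosed orally with antagonist at several doses and challenged with morphine. ID50 values were taken from dose-dependent reversal of morphine-induced hot plate antinociception (CNS) and of morphine-induced delay in intestinal transit (peripheral). The index is the hot plate ID50 divided by the intestinal transit ID50.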

The species entered for data set [17] is Mus musculus. Briefly: Peripheral selectivity index, ratio of ID50 for inhibition of morphine-induced delays in gastric emptying in ICR mouse to ID50 for inhibition of morphine-induced delays in intestinal transit in ICR mouse. The format is functional.
A short description of data set [18]: Half life in rat liver microsomes at 15 uM. The format is ADME, Microsome.

Delta-type opioid receptor, sequence (P41143 whole entry): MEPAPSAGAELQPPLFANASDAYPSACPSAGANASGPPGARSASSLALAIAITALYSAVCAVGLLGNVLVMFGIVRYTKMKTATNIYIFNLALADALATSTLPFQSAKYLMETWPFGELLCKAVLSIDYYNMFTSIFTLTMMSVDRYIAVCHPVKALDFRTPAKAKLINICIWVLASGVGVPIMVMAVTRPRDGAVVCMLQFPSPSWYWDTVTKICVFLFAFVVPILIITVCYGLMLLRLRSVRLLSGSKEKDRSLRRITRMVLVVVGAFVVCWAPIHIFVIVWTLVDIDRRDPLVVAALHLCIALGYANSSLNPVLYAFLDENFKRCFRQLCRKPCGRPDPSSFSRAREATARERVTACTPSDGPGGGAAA
T1 sequence (P35372 whole entry): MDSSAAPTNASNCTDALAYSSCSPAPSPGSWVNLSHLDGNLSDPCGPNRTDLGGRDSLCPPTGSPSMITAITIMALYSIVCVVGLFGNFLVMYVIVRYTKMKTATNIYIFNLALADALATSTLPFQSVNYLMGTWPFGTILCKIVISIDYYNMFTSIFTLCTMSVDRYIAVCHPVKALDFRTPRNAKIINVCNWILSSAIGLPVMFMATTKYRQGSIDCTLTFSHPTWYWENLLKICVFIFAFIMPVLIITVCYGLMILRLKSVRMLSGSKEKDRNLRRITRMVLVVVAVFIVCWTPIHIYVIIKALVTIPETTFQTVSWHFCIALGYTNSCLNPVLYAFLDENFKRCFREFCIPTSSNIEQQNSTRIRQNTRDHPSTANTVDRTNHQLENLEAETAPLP

`NC(=O)c1cccc([C@H]2C[C@H]3CC[C@@H](C2)N3CCN(CC2CCCCC2)C(=O)CO)c1`: the inhibition constant (Ki) (as a rule, a dissociation constant, usually derived from enzyme kinetics or from competition with a known ligand) in data set [1] is 0.1 nM; in data set [2], 3.98 nM; in data set [3], 0.126 nM. For the same compound, the Intrinsic activity in data set [4] is -3%. The figures for the half-life at 3 µM in [5], in data set [6] and in data set [7] were 77 min, 18 min and 79 min, respectively. Moreover, in data set [8], the Papp was determined as 40 ×10⁻⁶ cm/s. Also, the Cmax (usually the highest concentration seen after dosing) in data set [9] is 290 ng/mL. Besides, the AUC(0-t) (as a rule, exposure summed from dosing to a finite time, without extrapolation to infinity) in data set [10] worked out at 430 ng·h/mL. In data set [11], the half-life (in general, the time needed for the level to fall by half in the phase considered) was 78 min. The bioavailability – broadly, dose-corrected exposure relative to a reference, in per cent – in data set [12] was determined as 61%. In addition, the inhibition result in data set [13], in [14] and in [15] was “Dose-dependent effect” in each case. Besides, the results for the ED50 in [13], in data set [14] and in data set [15] were 0.1 mg/kg, 0.046 mg/kg and 4.2 mg/kg, respectively. Further, the “Selectivity Index” value in data set [16] came out at 42; in data set [17], 91.
As for `NC(=O)c1cccc([C@H]2C[C@H]3CC[C@@H](C2)N3CCN(CCCc2ccccc2)C(=O)CO)c1`, the Ki in [1] was 0.794 nM; in data set [2], 31.6 nM; in data set [3] it was 0.501 nM. Moreover, the Intrinsic activity in [4] is -13%. In [18], this compound gave a half-life at 15 µM of 32 min. Moreover, in data set [8], the Papp amounted to 26 ×10⁻⁶ cm/s.
Regarding `C[C@H]1CN(C[C@H](Cc2ccccc2)C(=O)O)CC[C@@]1(C)c1cccc(O)c1`, the Ki was 0.316 nM in data set [1], 15.8 nM in data set [2] and 25.1 nM in data set [3]. Further, in data set [4], the Intrinsic activity is -8%. Further, the half-life at 3 µM in data set [5], in data set [6] and in data set [7] was greater than 90 min each time. For the same compound, the Papp in data set [8] amounted to 5 ×10⁻⁶ cm/s. Also, the Cmax in data set [9] was found to be 710 ng/mL. The AUC(0-t) in data set [10] came to 1200 ng·h/mL. For the same compound, the half-life in [11] is 222 min. Further, in [12], the bioavailability worked out at 53%. The ED50 in data set [13] turned out to be 0.064 mg/kg; in data set [14], 0.027 mg/kg; in data set [15], 1.1 mg/kg. Also, the “Selectivity Index” value came to 17 in data set [16] and 41 in [17].
For the compound `NC(=O)c1cccc([C@H]2C[C@H]3CC[C@@H](C2)N3CCN(CC2CCC(F)(F)CC2)C(=O)CO)c1`, the inhibition constant (Ki) was 0.126 nM in data set [1], 12.6 nM in data set [2] and 0.251 nM in data set [3]. In addition, in [4], the Intrinsic activity is -5%. For the same compound, the half-life at 3 µM in data set [5], in data set [6] and in [7] was 90 min each time. Besides, the Papp in data set [8] was 14 ×10⁻⁶ cm/s. In [9], this compound yielded a Cmax of 390 ng/mL. In data set [10], the AUC(0-t) worked out at 1200 ng·h/mL. Besides, the half-life in data set [11] is 120 min. The compound also had a bioavailability in data set [12] of 30%. The inhibition entry in data set [13], in data set [14] and in data set [15] was “Dose-dependent effect” each time. For the same compound, the ED50 in [13] came out at 0.23 mg/kg; in [14], 0.03 mg/kg; in data set [15] it was 4.4 mg/kg. The “Selectivity Index” value in data set [16] was determined as 19; in data set [17], 147.
For the compound `O=C1CC[C@@]2(O)[C@H]3Cc4ccc(O)c5c4[C@@]2(CCN3CC2CC2)[C@H]1O5` [NALTREXONE], the Papp in [8] was found to be 84 ×10⁻⁶ cm/s. In addition, the ED50 in data set [13] worked out at 0.6 mg/kg; in data set [14], 0.5 mg/kg; in data set [15], 0.82 mg/kg.
With `NC(=O)c1cccc([C@H]2C[C@H]3CC[C@@H](C2)N3CCNCC2CCCCC2)c1`, the Ki is 0.251 nM in [1], 6.31 nM in data set [2] and 0.158 nM in [3]. Further, the Intrinsic activity in [4] was 12%. The half-life at 15 µM in [18] came out at 42 min.
Take `NC(=O)c1cccc([C@H]2C[C@H]3CC[C@@H](C2)N3CCN(CC2CCC2)C(=O)CO)c1`: the values for the Ki in [1], in [2] and in data set [3] were 1.58 nM, 31.6 nM and 0.631 nM, respectively. The Intrinsic activity in data set [4] stood at 13%. The half-life at 3 µM in [5], in data set [6] and in data set [7] was 90 min in each case. For the same compound, in data set [8], the Papp turned out to be 14 ×10⁻⁶ cm/s.
`CS(=O)(=O)CC(=O)N(CCN1[C@@H]2CC[C@H]1C[C@@H](c1cccc(C(N)=O)c1)C2)CC1CCCCC1`: the Ki in [1] is 0.1 nM; in [2] it was 1.26 nM; in data set [3] it was 0.1 nM. Moreover, the Intrinsic activity in [4] was 0%. Further, the values for the half-life at 3 µM in data set [5], in data set [6] and in data set [7] were 50 min, 28 min and 90 min, respectively. Further, in data set [8], the Papp turned out to be 18 ×10⁻⁶ cm/s. The same compound showed a Cmax in data set [9] of 880 ng/mL. Moreover, in data set [10], the AUC(0-t) turned out to be 1300 ng·h/mL. In data set [11], this compound had a half-life of 60 min. In [12], this compound returned a bioavailability of 60%. The inhibition result in data set [13], in data set [14] and in data set [15] was “Dose-dependent effect” each time. Moreover, the results for the ED50 in data set [13], in data set [14] and in data set [15] were 0.49 mg/kg, 0.33 mg/kg and 24 mg/kg, respectively. For the same compound, the “Selectivity Index” value in data set [16] amounted to 49; in [17] it was 73.
`NC(=O)c1cccc([C@H]2C[C@H]3CC[C@@H](C2)N3CCN(CC2CCCCC2)C(=O)C(F)(F)F)c1`: the Ki in [1] was 0.794 nM; in data set [2], 10 nM; in data set [3], 1 nM. In data set [4], the Intrinsic activity came to 9%. In data set [18], this compound came in with a half-life at 15 µM of 3 min.
Turning to `NC(=O)c1cccc([C@H]2C[C@H]3CC[C@@H](C2)N3CCN(CC2CCCC2)C(=O)CO)c1`, the values for the Ki in [1], in data set [2] and in data set [3] were 0.251 nM, 15.8 nM and 0.316 nM, respectively. Further, the Intrinsic activity in [4] is 4%. The half-life at 3 µM in data set [5] is 90 min; in data set [6] it was 14 min; in data set [7], 90 min. Moreover, the Papp in data set [8] was 12 ×10⁻⁶ cm/s.
